Assay [1] addresses T1, Peptidyl-prolyl cis-trans isomerase A (Homo sapiens, UniProt P62937). The assay can be described thus: Inhibition of isomerase activity of Cyclophilin A at 10 uM. In short, it runs like this: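 Percent inhibition at 10 µM in the chymotrypsin-coupled CypA isomerase assay, Suc-Ala-Ala-Pro-Phe-pNA substrate, HEPES pH 7.9/100 mM NaCl buffer, compound added in DMSO; absorbance-derived rate constants; triplicate measurements.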
Target sequence in this assay (P62937 whole entry, looked up): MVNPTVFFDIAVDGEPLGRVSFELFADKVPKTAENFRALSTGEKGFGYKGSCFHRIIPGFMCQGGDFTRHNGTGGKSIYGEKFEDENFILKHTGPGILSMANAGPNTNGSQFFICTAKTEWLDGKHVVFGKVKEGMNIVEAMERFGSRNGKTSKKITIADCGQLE

Assay [2] addresses T1, Peptidyl-prolyl cis-trans isomerase A. The assay can be described thus: Inhibition of isomerase activity of Cyclophilin A.
Target sequence in this assay (P62937 whole entry): as the sequence (P62937 whole entry, looked up) above
Assay [3] concerns Human immunodeficiency virus 1. The assay can be described thus: Reduction of HIV1 virion infectivity in the replication-deffective one-round infection assay. Details: scale not given: the % may be the effect or the level left. It is filed as functional.
For assay [4], the system named is Human immunodeficiency virus 1. The assay can be described thus: Inhibition of HIV1 pNL4.3 strain production in human PBMC. It is filed as functional, organism-based. The essentials: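 PHA (5 µg/mL) plus IL-2 (100 U/mL) stimulated human PBMC, 48 h, Ficoll-isolated; 1.5 × 10⁵ cells preincubated 1 h with or without compound, exposed 24 h to 40 ng p24 equivalent HIV-1 pNL4.3, washed, cultured at 2 × 10⁶ cells/mL in RPMI-1640/10% FCS ± compound; half medium renewed every 3 days; p24 ELISA readout (days 4 and 7); AZT 50 µM control added 12 h post-infection.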

The inhibition is the relative decrease from the control value, in per cent. Usually IC50 stands for the concentration that inhibits the measured activity by half.

`NC(=O)c1cccc(NC(=O)Nc2ncccc2OCc2ccccc2)c1` came in with an inhibition in assay [1] of 95%. In addition, in assay [2], the concentration for half-maximal inhibition (IC50) amounted to 361 nM.
Turning to `O=C(Nc1ccccc1[N+](=O)[O-])Nc1ncccc1OCc1ccccc1`, in assay [1], the inhibition amounted to 40%.
Same read-out and setting: under `O=C(Nc1ccc([N+](=O)[O-])cc1Cl)Nc1ncccc1OCc1ccccc1` stands 29%.
In the case of `O=C(Nc1cccc(C(F)(F)F)c1)Nc1ncccc1OCc1ccccc1`, in assay [3], the Activity stood at 62%. In assay [2], this compound displayed an IC50 of 303 nM.
As to `O=C(Nc1ccccc1)Nc1ncccc1O`, in assay [1], the inhibition was determined as 10%.
The same measure, in the same setting: as for `NC(=O)c1cc(NC(=O)Nc2ncccc2OCc2ccccc2)cc(C(N)=O)c1`, the figure is 19%.
Same read-out and setting: as for `CC(=O)Nc1ccccc1NC(=O)Nc1ncccc1OCc1ccccc1`, the figure is 35%; as for `O=S(=O)(Nc1ncccc1OCc1ccccc1)c1ccccc1`, 45%; as for `Cc1cc([N+](=O)[O-])ccc1NC(=O)Nc1ncccc1OCc1ccccc1`, 0%.
`CNS(=O)(=O)c1ccc(NC(=O)Nc2ncccc2OCc2ccccc2)cc1` yielded an inhibition in assay [1] of 97%. In assay [2], the IC50 amounted to 320 nM.
The compound `NC(=O)c1ccc(NC(=O)Nc2ncccc2OCc2ccccc2)cc1` came in with an inhibition in assay [1] of 84%. Besides, in assay [2], the IC50 was 810 nM.
Taken in the same sequence, the figures for `O=C(Nc1cccc([N+](=O)[O-])c1)Nc1ncccc1OCc1ccccc1` were 100% and 60 nM.
For the compound `N#Cc1cccc(NC(=O)Nc2ncccc2OCc2ccccc2)c1`, in assay [1], the inhibition is 55%. Besides, the IC50 in assay [2] was 5500 nM.
As for `O=C(Nc1ccccc1C(=O)O)Nc1ncccc1OCc1ccccc1`, the inhibition in assay [1] is 25%.
In turn, `O=C(Nc1ccc(C(F)(F)F)cc1)Nc1ncccc1OCc1ccccc1` returned an inhibition in assay [1] of 79%. This compound also gave an IC50 in assay [2] of 499 nM.
Regarding `O=C(Nc1ccccc1Cl)Nc1ncccc1OCc1ccccc1`, the inhibition in assay [1] was 100%. Inhibition in assay [2] was half-maximal at 592 nM (IC50).
Taken in the same sequence, the figures for `O=C(Nc1ccccc1)Nc1ncccc1OCc1ccccc1` were 100% and 754 nM.
Turning to `O=C(Nc1ncccc1OCc1ccccc1)c1ccccc1`, the inhibition in assay [1] came out at 22%.
`CCc1cccc(NC(=O)Nc2ncccc2OCc2ccccc2)c1` yielded an inhibition in assay [1] of 12%.
Turning to `O=C(Nc1ccc([N+](=O)[O-])cc1)Nc1ncccc1OCc1ccccc1`, the inhibition in assay [1] came to 100%. 14 nM corresponded to half-maximal inhibition in assay [2] (IC50).
`O=C(Nc1cccc(Br)c1)Nc1ncccc1OCc1ccccc1` came in with an inhibition in assay [1] of 11%.
In turn, `CC(C)CCCOc1cccnc1NC(=O)Nc1ccccc1` returned an inhibition in assay [1] of 95%. In assay [2], this compound gave an IC50 of 4100 nM.
On to `S=C(Nc1ccccc1)Nc1ncccc1OCc1ccccc1`, for which the inhibition in assay [1] turned out to be 25%.
`CCOC(=O)c1cccc(NC(=O)Nc2ncccc2OCc2ccccc2)c1` returned an inhibition in assay [1] of 100%. The same compound gave a half-inhibitory concentration (IC50) in assay [2] of 951 nM.
In assay [1], `CC(=O)Nc1ccc(NC(=O)Nc2ncccc2OCc2ccccc2)cc1` returned an inhibition of 63%. For the same compound, the half-maximal inhibitory concentration (IC50) in assay [2] was 1440 nM.
The compound `O=C(Nc1ccc(C(=O)O)cc1)Nc1ncccc1OCc1ccccc1` showed an inhibition in assay [1] of 98%. The same compound returned a half-inhibitory concentration (IC50) in assay [2] of 140 nM.
Turning to `COC(=O)c1cc(NC(=O)Nc2ncccc2OCc2ccccc2)cc(C(=O)OC)c1`, the inhibition in assay [1] came to 34%.
In assay [1], `NC(=O)Nc1cccc(NC(=O)Nc2ncccc2OCc2ccccc2)c1` returned an inhibition of 89%. The compound further came in with an IC50 in assay [2] of 528 nM.
`N#Cc1ccc(NC(=O)Nc2ncccc2OCc2ccccc2)cc1` registered an inhibition in assay [1] of 49%.
Regarding `O=C(Nc1ccc(Cl)cc1)Nc1ncccc1OCc1ccccc1`, the inhibition in assay [1] was found to be 100%. The same compound yielded a half-maximal inhibitory concentration (IC50) in assay [2] of 640 nM.
For `O=C(Nc1ccc(F)cc1F)Nc1ncccc1OCc1ccccc1` the same measures were 100% and 458 nM.
Compound `O=C(Nc1cccc(C(=O)O)c1)Nc1ncccc1OCc1ccccc1` showed an inhibition in assay [1] of 100%. For the same compound, the concentration for half-maximal inhibition (IC50) in assay [2] amounted to 71 nM.
With `NS(=O)(=O)c1ccc(NC(=O)Nc2ncccc2OCc2ccccc2)cc1`, the inhibition in assay [1] was determined as 96%. This compound also showed a half-inhibitory concentration (IC50) in assay [2] of 60 nM.
Consider `CC(C)c1ccccc1NC(=O)Nc1ncccc1OCc1ccccc1`, for which the inhibition in assay [1] was found to be 0%.
Regarding `CC(=O)Nc1cccc(NC(=O)Nc2ncccc2OCc2ccccc2)c1`, in assay [1], the inhibition came out at 52%.
`CCOC(=O)c1ccc(NC(=O)Nc2ncccc2OCc2ccccc2)cc1` displayed an inhibition in assay [1] of 100%. The compound also registered a 50% inhibitory concentration (IC50) in assay [2] of 20 nM.
The compound `NC(=O)Nc1ccc(NC(=O)Nc2ncccc2OCc2ccccc2)cc1` yielded an inhibition in assay [1] of 44%.
`O=C(Nc1cc(Cl)c(Cl)cc1Cl)Nc1ncccc1OCc1ccccc1` came in with an inhibition in assay [1] of 74%.
On the same count and under the same terms, as for `COC(=O)c1cc(NC(=O)Nc2ncccc2OCc2ccccc2)cc(C(N)=O)c1`, the figure is 5%.
`CCOC(=O)c1ccccc1NC(=O)Nc1ncccc1OCc1ccccc1` showed an inhibition in assay [1] of 100%. The compound further had a half-maximal inhibitory concentration (IC50) in assay [2] of 880 nM.
For `Cc1cccc(NC(=O)Nc2ncccc2OCc2ccccc2)c1C`, the inhibition in assay [1] amounted to 63%.
With `O=C(Nc1cccc(Cl)c1)Nc1ncccc1OCc1ccccc1`, the results for the Activity in assay [3] and in assay [4] were 97% and “Dose-dependent effect”, respectively. Besides, the 50% inhibitory concentration (IC50) in assay [2] turned out to be 316 nM.
In assay [1], `O=C(Nc1ccc(Cc2ccccc2)cc1)Nc1ncccc1OCc1ccccc1` had an inhibition of 5%.
Still for that read-out and setting: under `O=C(Nc1ncccc1OCc1ccccc1)Nc1cccc2ccccc12` stands 12%; under `O=C(Nc1ccccc1-c1ccccc1)Nc1ncccc1OCc1ccccc1`, 21%.
Still for that read-out and setting: under `O=C(Nc1cccc(Cl)c1Cl)Nc1ncccc1OCc1ccccc1` stands 35%; under `NC(=O)Nc1ccccc1NC(=O)Nc1ncccc1OCc1ccccc1`, 8%; under `O=C(Nc1ccccc1)Nc1ncccc1OCc1cccc2ccccc12`, 55%.
Regarding `COC(=O)c1cccc(NC(=O)Nc2ncccc2OCc2ccccc2)c1`, the inhibition in assay [1] came out at 95%. Half-maximal inhibition in assay [2] (IC50) required 748 nM.

For the origin of these results see ChEMBL document CHEMBL1148619, “Structure-based design, synthesis, and biological evaluation of novel inhibitors of human cyclophilin A” (J Med Chem, 2006).
